Mot1-301 SUMO: blocks SUMOylation pathway, rescuing yeast Mot1-301 growth; S. cerevisiae Mot1-301 growth rescue, ATP luminescence, 38.5C; percent above DMSO median, 100 means doubled; growth rescue, % at 18.8 µM; 1% of 320,000 active;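 active means every valid replicate shows activation above 250% relative to neutral control wells; inactive means the rest, any valid replicate at or below 250%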
Cneo AK release: Cryptococcus neoformans lysis via adenylate kinase release | lysis activity, % at 15 µM | C. neoformans lysis, adenylate kinase release luminescence, 4 h; normalised: neutral wells 0, clomiphene wells 100 | 0.2% of 360,000 active;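 active means mean lysis activity across replicates of at least 80%, whatever share of replicates individually reach that level; inactive means mean lysis activity below 80%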
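Signal: Adenylate kinase release luminescence | Assay system: Log-phase Cryptococcus neoformans yeast cells | Input: Cells at 5 × 10^6 per mL | Buffer or medium: Fresh YPD growth medium | Compound: Single dose | Schedule: Static 4 h at 37 °C with compound, 1 h detection | Controls: Clomiphene | Read-out: Luminescence rise reflecting yeast cell lysis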
C2C12 statin: suppressors of simvastatin-induced myotoxicity in C2C12 myotubes. ATP luminescence, 48 h; scaled: DMSO 0, geranylgeraniol control 100. rescue of ATP level, % at 7.49 µM. 0.78% of 330,000 active. AID 602340;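 active means mean ATP rescue above about 67%, or every replicate alone reaching that limit, limit read from the data, passing the limit was not always enough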;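 further: myotubes were challenged with 10 µM simvastatin during compound exposure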
Large screens that a line does not name were inactive. Sampled rows, rich in hits. Any-hit rate of the full collection: about 1.5%.

Cc1cccc(NS(=O)(=O)c2cccc(C(=O)NCC3(N4CCCCC4)CCCCC3)c2)c1	none
Cc1ccc(CCNC(=O)CNS(=O)(=O)c2ccc3nc(C)sc3c2)cc1	none
CN(C)CC(=O)Nc1ccc2c(c1)[C@H]1C[C@@H](CC(=O)NCc3ccccc3)O[C@H](CO)[C@H]1O2	none (no result: Mot1-301 SUMO)
Cn1c(SCC(=O)Nc2ccccc2C(F)(F)F)nc2c(c1=O)SCC2	none
CN(C)C(=O)c1cccc(-c2cccc(-c3nc(C(=O)N4CCOCC4)cc4c3[C@@H](CCO)N([S@](=O)C(C)(C)C)C4)c2)c1	none (no result: Mot1-301 SUMO)
CCCc1cc(=O)[nH]c(NCCc2ccccc2)n1	none
CC(C)NC(=O)N[C@H]1CC[C@@H](CCNC(=O)C2CC2)O[C@H]1CO	Cneo AK release 92.2 (no result: Mot1-301 SUMO)
Cc1ccccc1-c1nc(CN2CCC(C(=O)NCc3cccnc3)CC2)c(C)o1	C2C12 statin 99.5
O=C(C[C@H]1C[C@@H]2c3cc(NC(=O)C4CCOCC4)ccc3O[C@@H]2[C@H](CO)O1)NCc1ccccn1	none (no result: Mot1-301 SUMO)
Cc1cc(N2CCC(C(=O)Nc3ccc(F)cc3)CC2)nc(-c2ccccc2)n1	none
COc1cc2c(cc1OC)C(C1C(=O)CCCC1=O)N(C(=O)CCl)CC2 (configuration not stated)	none
COCC(=O)N(C)C[C@@H]1Oc2cc(C#CC(C)(C)O)ccc2S(=O)(=O)N([C@H](C)CO)C[C@@H]1C	none (no result: Mot1-301 SUMO)
CNC[C@@H]1OCCCC[C@H](C)Oc2ccc(NC(=O)CCC(F)(F)F)cc2C(=O)N([C@H](C)CO)C[C@H]1C	none (no result: Mot1-301 SUMO)
C[C@H]1CN([C@@H](C)CO)S(=O)(=O)c2ccc(C3=CCCCC3)cc2O[C@H]1CN(C)Cc1ccccc1F	none (no result: Mot1-301 SUMO)
CCSc1nc(N)nc2c1ncn2C1OC(CO)C(O)C1O (configuration not stated)	none (no result: Mot1-301 SUMO)
C[C@@H]1CN([C@H](C)CO)C(=O)Cc2cc(NC(=O)Cc3cn(C)c4ccccc34)ccc2O[C@@H]1CN(C)Cc1ccc(Cl)c(Cl)c1	C2C12 statin 69 (no result: Mot1-301 SUMO)
CCS(=O)(=O)NCC[C@@H]1CC[C@@H](NS(=O)(=O)c2cccc(F)c2)[C@@H](CO)O1	Cneo AK release 98 (no result: Mot1-301 SUMO)
COc1ccc(S(=O)(=O)N(CCCN2CCOCC2)Cc2ccc(OC)c(OC)c2)cc1	C2C12 statin 94
COc1cccc(OC)c1C(=O)N1CCN(S(=O)(=O)c2ccc(C)cc2)CC1	C2C12 statin 126
Cc1ccc(C2CC(c3cccs3)=NN2C(=O)c2ccc(Br)o2)cc1 (configuration not stated)	Cneo AK release 200, C2C12 statin 93
C[C@H](CO)N1C[C@H](C)[C@@H](CN(C)Cc2ccccn2)Oc2ncc(Br)cc2C1=O	none (no result: Mot1-301 SUMO)
Cc1ccc(C(=O)Nc2c(C(=O)N3CCOCC3)cnn2-c2ccccc2)cc1	C2C12 statin 110.6
CCOC(=O)c1oc2cccc(OC(C)=O)c2c1C	C2C12 statin 147.3
CCOC(=O)c1sc(NC(=O)CSc2nc(C)cc(-c3ccccc3)n2)c(C#N)c1C	none
O=C(O)c1cccc(S(=O)(=O)Nc2ccc(OCc3ccccc3)cc2)c1	none
O=C(NC1CCOC1=O)OCc1ccccc1 (configuration not stated)	none (no result: Mot1-301 SUMO)
O=C(CC(F)(F)F)N1C[C@@H]2[C@H](c3ccccc31)[C@@H](CO)N2C(=O)CN1CCOCC1	none (no result: Mot1-301 SUMO)
C/C=C/c1ccc2c(c1)O[C@H](CN(C)CC1CC1)[C@H](C)CN([C@@H](C)CO)S2(=O)=O	none (no result: Mot1-301 SUMO, Cneo AK release)
Nc1n[nH]c(-c2ccc(F)cc2)n1	none
O=C(/C=C/c1cccc([N+](=O)[O-])c1)Nc1ccc(NC(=O)c2cccs2)cc1	Mot1-301 SUMO 474.1 (no result: C2C12 statin)
COc1ccccc1CNC(=O)C[C@H]1CC[C@H](NC(C)=O)[C@@H](CO)O1	none (no result: Mot1-301 SUMO)
Cc1ccc(-c2cnc3c(c2)C(=O)N([C@H](C)CO)C[C@@H](C)[C@H](CN(C)C(=O)CN(C)C)O3)cc1	none (no result: Mot1-301 SUMO)
COc1ccc(Br)cc1/C=C/c1ccc2cccc(O)c2n1	C2C12 statin 68
O=C(Nc1cccc(F)c1)N1C[C@H]2[C@@H](c3ccccc31)[C@H](CO)N2C(=O)c1ccccn1	none (no result: Mot1-301 SUMO)

Screens as filed in PubChem.
